The record followed here is publication PMC7424737 (ACS Omega, 2020).

Each structure is given as a SMILES string. Values after ≈ are worked out from the molar mass of the structure shown.

Experiment [1] relates to TMV. The experiment is described as follows: Anti-TMV curative activity in vivo, half-leaf method. Details: species or system tobacco mosaic virus. Particulars: against TMV in vivo at 500 mg/L (500 μg/mL); average of three replicates ± SD. In a few lines: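 Five-leaf-stage tobacco plants were dusted with emery and rub-inoculated with TMV. After 0.5 h the emery was rinsed off with water and the leaves left to dry. Test compound solution went on the left half-leaf and blank solution on the right. Lesions were counted per half 3–4 days later, and inhibition (%) was calculated from treated versus blank counts. Three repeats; ribavirin positive control.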

In experiment [2] the test system is TMV. Briefly: Anti-TMV inactivation. The format is in vivo. To be noted: Tobacco mosaic virus, read-out: EC50 of inactivation effect activity. The method, boiled down:
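TMV was mixed with test compound for 0.5 h. The mixture was rubbed onto the right half-leaf of tobacco plants, and the left half received the same virus dose alone. Lesions were counted 3–4 days later. Inhibition (%) was calculated from lesion numbers versus the blank-control half. Three repeats; ribavirin positive control.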

For experiment [3], the target named is T1, TMV-coat protein (TMV-CP) (Tobacco mosaic virus, UniProt P69687).
T1 sequence (P69687 2-159 limits assumed): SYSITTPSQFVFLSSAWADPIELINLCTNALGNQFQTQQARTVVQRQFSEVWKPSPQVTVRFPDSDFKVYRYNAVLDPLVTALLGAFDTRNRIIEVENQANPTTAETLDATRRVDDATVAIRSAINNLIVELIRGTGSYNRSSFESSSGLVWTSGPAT
Briefly: Microscale thermophoresis. The format is binding. The method, boiled down:
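Test compound binding to TMV coat protein was measured by microscale thermophoresis to give a dissociation constant (Kd). Ningnanmycin and ribavirin served as positive controls. Each test was repeated three times.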
For orientation: In MST a laser heats a spot of the sample, and binding alters the fluorescence response.

Regarding `NC(=O)c1ncn([C@@H]2O[C@H](CO)[C@@H](O)[C@H]2O)n1` [ribavirin], in the experiment with TMV [1], the curative effect activity amounted to 49.3 ± 7.5%. The EC50 with TMV [2] is 138 ± 4.2 µg/mL (≈ 566 µM). For the same molecule, the Kd in experiment [3] worked out at 223 ± 66.2 µM.

As a reminder, the EC50 is the midpoint of the concentration-response curve. For orientation: Kd means the concentration at which binding is half-saturated. Read a high Kd as lower affinity.
